# The source made the active and inactive calls. The calls are words filed in the database; no cut-off is given here.
# What was measured:
# [1] = tested on: MCF7; test: Induction of CDKN1A gene expression in human MCF7 cells transfected with 53BP1-targeting iRNA-based shRNA by Western blot analysis; assay type: functional, cell-based
# In short: (§1)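 MCF-7 expressing GFP control shRNA or either of two 53BP1 shRNAs; lysates immunoblotted for 53BP1, p53 (DO-1), p21 (C19) and MDM2 (2A10, SMP14) after SDS-PAGE transfer to nitrocellulose.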
# [2] = tested on: MCF7; test: Induction of p53 expression in human MCF7 cells by Western blot analysis; assay type: functional, cell-based; in short: as §1
# [3] = tested on: MCF7; test: Induction of cell cycle arrest in human MCF7 cells transfected hnRNPK-targeting iRNA-based shRNA at 4 uM after 14 days by BrdU incorporation assay; assay type: functional
# [4] = tested on: MCF7; test: Induction of p53 expression in human MCF7 cells transfected with 53BP1-targeting iRNA-based shRNA by Western blot analysis; assay type: functional, cell-based; in short: as §1
# [5] = tested on: MCF7; test: Induction of p53 expression in human MCF7 cells assessed as increase in p21CIP1 level after 18 hrs by Western blot method in presence of 2.5 mM caffeine; assay type: functional, cell-based
# In short: (§2)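 MCF-7 pretreated 12 h with 2.5 mM caffeine (or not), then exposed to increasing nutlin-3 concentrations for 18 h; lysates run on SDS-PAGE, blotted to nitrocellulose and probed for p53 (DO-1) and p21 (C19).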
# [6] = tested on: MCF7; test: Antiproliferative activity against human MCF7 cells at 4 uM after 14 days by coomassie staining; assay type: functional, cell-based
# In short: (§3)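 Retrovirally transduced shRNA (GFP control, p53, or two independent 53BP1 hairpins in pRETROSUPER); cells grown in DMEM with 10% fetal calf serum at 37 °C, 5% CO2; left untreated or given 4 µM nutlin-3 for 14 days; cell density shown by Coomassie staining, morphology inspected.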
# [7] = tested on: A549; test: Antiproliferative activity against human A549 cells transfected with 53BP1-targeting iRNA-based shRNA assessed as effect on cellular morphology at 4 uM after 14 days by coomassie staining; assay type: functional, cell-based; in short: as §3
# [8] = tested on: MCF7; test: Induction of p53 accumulation in human MCF7 cells after 18 hrs by Western blot analysis in presence of 2.5 mM caffeine; assay type: functional, cell-based; in short: as §2
# [9] = tested on: MCF7; test: Antiproliferative activity against human MCF7 cells transfected with p53-targeting iRNA-based shRNA assessed as effect on cellular morphology at 4 uM after 14 days by coomassie staining; assay type: functional, cell-based; in short: as §3
# [10] = tested on: MCF7; test: Induction of apoptosis in human MCF7 cells transfected with p53-targeting iRNA-based shRNA at 4 uM after 14 days by BrdU incorporation assay; assay type: functional, cell-based
# [11] = tested on: MCF7; test: Induction of cell cycle arrest in human MCF7 cells 53BP1-targeting iRNA-based shRNA assessed as accumulation at S phase at 4 uM after 48 hrs by BrdU incorporation assay; assay type: functional
# In short: (§4)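 MCF-7 carrying shRNA against GFP (control), p53 or 53BP1, untreated or given 4 µM nutlin-3 for 48 h; 10 µM BrdU pulse 30 min before harvest; ethanol fixation, HCl-Triton permeabilization, borate neutralization; anti-BrdU plus FITC secondary, propidium iodide with RNase; 10,000 cells per sample by flow cytometry; S-phase percentage = BrdU-positive fraction.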
# [12] = tested on: MCF7; test: Induction of apoptosis in human MCF7 cells co-transfected with 53BP1-targeting iRNA-based shRNA at 4 uM after 14 days by BrdU incorporation assay; assay type: functional, cell-based
# [13] = tested on: MCF7; test: Induction of cell cycle arrest in human MCF7 cells transfected with p53-targeting iRNA-based shRNA at 4 uM after 14 days by BrdU incorporation assay; assay type: functional
# [14] = tested on: MCF7; test: Induction of cell cycle arrest in human MCF7 cells p53-targeting iRNA-based shRNA assessed as accumulation at S phase at 4 uM after 48 hrs by BrdU incorporation assay; assay type: functional; in short: as §4
# [15] = tested on: MCF7; test: Antiproliferative activity against human MCF7 cells transfected with 53BP1-targeting iRNA-based shRNA assessed as effect on cellular morphology at 4 uM after 14 days by coomassie staining; assay type: functional, cell-based; in short: as §3
# [16] = tested on: MCF7; test: Induction of cell cycle arrest in human MCF7 cells transfected with 53BP1-targeting iRNA-based shRNA at 4 uM after 48 hrs by BrdU incorporation assay
# [17] = tested on: MCF7; test: Antiproliferative activity against human MCF7 cells assessed as appearance of flattened phenotype at 4 uM after 14 days by coomassie staining; assay type: functional, cell-based; in short: as §3
# [18] = tested on: BJ; test: Induction of p21CIP1 expression in irradiated human BJ cells at 3 uM by Western blot analysis; assay type: functional, cell-based
# In short: (§5)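 Normal BJ fibroblasts, with or without 2 Gy irradiation, treated with increasing nutlin-3 concentrations; SDS-PAGE and nitrocellulose immunoblot for p53 stabilization and p21 induction.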
# [19] = tested on: BJ; test: Induction of p21 expression in irradiated human BJ cells at 3 uM by Western blot analysis; assay type: functional, cell-based; in short: as §5
smiles,measurement,setting,value
COc1ccc(C2=N[C@@H](c3ccc(Cl)cc3)[C@@H](c3ccc(Cl)cc3)N2C(=O)N2CCNC(=O)C2)c(OC(C)C)c1 [NUTLIN-3],Activity,[1],inactive
same,Activity,[2],Active
same,Activity,[3],Active
same,Activity,[4],Active
same,Activity,[5],inactive
same,Activity,[6],Active
same,Activity,[7],inactive
same,Activity,[8],Active
same,Activity,[9],inactive
same,Activity,[10],inactive
same,Activity,[11],17%
same,Activity,[12],inactive
same,Activity,[13],Active
same,Activity,[14],29%
same,Activity,[15],inactive
same,Activity,[16],Active
same,Activity,[17],Active
same,Activity,[18],Active
same,Activity,[19],Active

# — ChEMBL document CHEMBL1221179, “An shRNA barcode screen provides insight into cancer cell vulnerability to MDM2 inhibitors” (2006)
